Reference: ChEMBL document CHEMBL1124344, “5-Piperazinylalkyl-2(3H)-oxazolones with neuroleptic activity” (J Med Chem, 1989)
pIC50: −log10 of the molar value.

How the values were obtained:
Mus musculus [1] = assay: Anticonvulsant activity against electroshock-induced convulsions, after 5 hours of peroral administration in mouse; format: functional; conditions: po
Procedure, shortened: (§1)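 Compounds were dosed as bases suspended in arabic gum at 10 mL/kg orally, after an overnight fast, with vehicle controls. Protection meant no bilateral forepaw clonic seizures or head twitches (tryptamine), or no tonic hind-limb extension (the other two). ED50 is the dose protecting 50%, by probit analysis.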

Mus musculus [2] = assay: Effect on skeletal muscle tone, after 1 hour of peroral administration in mouse; format: functional; conditions: Muscle tissue, po
Procedure, shortened: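 Male mice suspended by forepaws from a 1.8-mm wire stretched 15 cm above a plane. Trained normal mice touch the wire with a hind paw within 2 s (traction) and hang at least 1 min (suspension). Oral dosing 1 or 5 h before. ED50 is the dose making 50% of mice fall without traction and suspension.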

Rattus norvegicus [3] = species on record: Rattus norvegicus; assay: Body weight gain, after 2 hour period of conditioned feeding in rats; format: functional
Procedure, shortened: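 Female rats (250–280 g) were kept singly on a 22-h food deprivation schedule, with pellets 10–12 a.m. and water always available. After 30–40 days of training they were dosed 1 h before the 2-h feeding and weighed before and after it. Weight gain was expressed as a percentage of the two preceding control days. ED50 is the dose giving 50% reduction.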

Mus musculus [4] = assay: Lethal dose in mice by administered the compound intraperitoneally; format: functional; conditions: ip
Procedure, shortened: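 Acute toxicity tested in mice by the intraperitoneal route. LD50 is the dose killing 50% of treated mice, computed by Finney probit analysis; values are approximate.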

Mus musculus [5] = assay: Inhibitory activity against tremorine-induced salivation, after 5 hour of peroral administration in mouse; conditions: po
Mus musculus [6] = assay: Activity of inclined screen in mouse, after 5 hour of peroral administration in mouse; format: functional; conditions: po
Procedure, shortened: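 Male mice dosed orally (arabic gum suspension, 10 mL/kg, fasted overnight) 1 or 5 h before testing. Placed for 1 h on a wire screen bent at 60° to the horizontal. Ataxic or miorelaxed mice slide off. ED50 is the dose at which 50% of mice fall, by probit analysis. Ten animals per dose, with vehicle controls.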

Mus musculus [7] = assay: Inhibitory activity against tremorine-induced salivation, after 1 hour of peroral administration in mouse; format: functional; conditions: po
Procedure, shortened: (§2)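 Male mice fasted overnight, dosed orally with arabic gum suspension (10 mL/kg) 1 or 5 h before test, vehicle controls included. Tremorine 20 mg/kg ip given 1 h after compounds; central (tremor) and peripheral (salivation) parasympathetic signs recorded. ED50 = dose protecting 50% of animals, by probit analysis.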

Rattus norvegicus [8] = species on record: Rattus norvegicus; assay: Binding affinity against rat striatal membranes using [3H]spiroperidol as the radioligand after 15 min of incubation at 37 °C
Mus musculus [9] = assay: Anticonvulsant activity against electroshock-induced convulsions, after 1 hour of peroral administration in mouse; format: functional; conditions: po
Procedure, shortened: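 Male mice given oral drug in arabic gum suspension (10 mL/kg) after overnight fast, then challenged by maximal electroshock. Protection means absence of tonic hind-limb extension. ED50 is the dose protecting 50% of mice, by probit analysis.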

Mus musculus [10] = assay: Inhibition against apomorphine-induced turning, after 5 hour of peroral administration in mouse; format: functional; conditions: po
Procedure, shortened: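 Mice were lesioned unilaterally with intranigrostriatal 6-hydroxydopamine (20 µg). At 7 days, strong contraversive turners 15 min after apomorphine 2 mg/kg ip were selected. A week later they were dosed orally and rechallenged. Fewer than six full rotations in 2 min counted as protection. ED50 is the dose protecting 50%.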

Rattus norvegicus [11] = assay: Activity to evoke catalepsy in rats, by administering perorally; format: functional; conditions: po
Procedure, shortened: (§3)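 Rats fasted overnight and given oral doses in arabic gum suspension (10 mL/kg), 1 h before screening or 1 and 5 h before profile testing. Forelegs placed on a horizontal bar 7 cm high, three times at 5-min intervals. Immobility of at least 15 s counts as catalepsy. ED50 is the dose giving catalepsy in 50% of rats, by probit analysis. Parenthetical entries give the maximal dose and percent activity.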

Dopamine receptor = assay: Binding affinity against rat striatal membranes using [3H]spiroperidol as the radioligand, after 15 min of incubation in vitro at 37 degree C; parameters: species or system Striatum, Membrane
Procedure, shortened: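 Crude rat striatal membranes were stored at –80 °C, then thawed and washed. They were incubated 15 min at 37 °C with drug (10⁻¹⁰ to 10⁻⁴ M), [3H]spiroperidol 0.5 nM, 1 μM pargyline and 0.1% ascorbic acid, then filtered, washed and counted. Nonspecific binding was defined with 1 μM haloperidol. IC50 was read from the displacement curve.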

Rattus norvegicus [12] = assay: Inhibitory activity against norepinephrine-induced lethality, after 5 hour of peroral administration in rat; format: functional; conditions: po
Procedure, shortened: (§4)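 Rats (80–90 g) dosed orally (arabic gum, 10 mL/kg) 1 or 5 h before norepinephrine 0.5 mg/kg iv, which kills unprotected rats within 30 min. ED50 is the dose protecting 50% of rats from lethality, by probit analysis.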

Mus musculus [13] = assay: Anticonvulsant activity against pentylenetetrazole-induced convulsions, after 1 hour of peroral administration in mouse at dose of 100 mg/kg; format: functional; conditions: route oral; procedure, shortened: as §1
Rattus norvegicus [14] = assay: Inhibitory activity against norepinephrine-induced lethality, after 1 hour of peroral administration in rat; format: functional; conditions: po; procedure, shortened: as §4
Mus musculus [15] = assay: Effect on skeletal muscle tone, after 5 hour of peroral administration in mouse; format: functional; conditions: Muscle tissue, po
Procedure, shortened: (§5)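 Male mice were placed for 1 h on a 60° inclined wire screen just after dosing and 4 h later. In a second test, trained mice hung by the forepaws from a horizontal 1.8 mm wire 15 cm up; normal mice touch it with a hind paw within 2 s and stay ≥1 min. ED50 is the dose making 50% fall. Dosing was oral in gum arabic suspension at 10 mL/kg after an overnight fast.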

Rattus norvegicus [16] = assay: Antagonistic activity against apomorphine-induced stereotypy in rats, by administering perorally; format: functional; conditions: po
Procedure, shortened: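 Male rats fasted overnight and given oral doses in arabic gum suspension (10 mL/kg) 1 h, or 1 and 5 h, before challenge. Apomorphine 3 mg/kg iv, with stereotypy observed 20 min later. ED50 is the dose inhibiting stereotypy in 50% of rats, per Janssen's method. Parenthetical entries give the maximal dose and percent activity.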

Canis familiaris = assay: Antagonistic activity against apomorphine-induced emesis, after 1 hr of peroral administration in dogs; format: functional; conditions: Canis lupus familiaris, po
Procedure, shortened: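 Male and female dogs pretreated orally, then challenged with apomorphine 0.3 mg/kg sc. Complete protection from vomiting for 30 min after apomorphine is the criterion. ED50 is the dose protecting 50% of dogs, per Janssen's method.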

Mus musculus [17] = assay: Anticonvulsant activity against pentylenetetrazole-induced convulsions, after 1 hour of peroral administration in mouse at a dose of 100 mg/kg; format: functional; conditions: route oral; procedure, shortened: as §1
Mus musculus [18] = assay: Inhibitory activity against tremorine-induced salivation, after 5 hour of peroral administration in mouse at a dose of 60 mg/kg; format: functional; conditions: route oral; procedure, shortened: as §2
Mus musculus [19] = assay: Inhibitory activity against tremorine-induced salivation, after 1 hour of peroral administration in mouse at a dose of 60 mg/kg; format: functional; conditions: route oral; procedure, shortened: as §2
Rattus norvegicus [20] = assay: Activity to evoke catalepsy, after 1 hour of peroral administration in rats at a dose of 200 mg/kg; format: functional; conditions: route oral; procedure, shortened: as §3
Mus musculus [21] = assay: Inhibitory activity against tremorine-induced tremors, after 5 hour of peroral administration in mouse at a dose of 60 mg/kg; format: functional; conditions: route oral; procedure, shortened: as §2
Mus musculus [22] = assay: Effect on skeletal muscle tone, after 1 hour of peroral administration in mouse at a dose of 200 mg/kg; format: functional; conditions: Muscle tissue, route oral; procedure, shortened: as §5
Mus musculus [23] = assay: Inhibitory activity against tremorine-induced tremors, after 1 hour of peroral administration in mouse at a dose of 60 mg/kg; format: functional; conditions: route oral; procedure, shortened: as §2
Mus musculus [24] = assay: Anticonvulsant activity against electroshock-induced convulsions, after 1 hour of peroral administration in mouse at a dose of 40 mg/kg; format: functional; conditions: route oral; procedure, shortened: as §1

`O=C(CCCN1CCC(O)(c2ccc(Cl)cc2)CC1)c1ccc(F)cc1` [HALOPERIDOL] gave an ED50 (Mus musculus [1]) of 0.38 mg/kg, an ED50 (Mus musculus [2]) of 17.1 mg/kg and an ED50 (Rattus norvegicus [3]) of 0.3 mg/kg. It also gave an ED50 (Mus musculus [4]) of 0.23 mg/kg, an ED50 (Mus musculus [5]) of 21.6 mg/kg and an ED50 (Mus musculus [6]) of 6.5 mg/kg. It also gave an ED50 (Mus musculus [7]) of 4 mg/kg, a pIC50 (Rattus norvegicus [8]) of 8.00 and an ED50 (Mus musculus [9]) of 1.9 mg/kg.
`COc1ccccc1N1CCN(CCc2oc(=O)[nH]c2-c2ccc(F)cc2)CC1` [ZOLOPERONE] gave an ED50 (Mus musculus [10]) of 20 mg/kg, an ED50 (Rattus norvegicus [3]) of 7.1 mg/kg and an ED50 (Rattus norvegicus [11]) of 55.6 mg/kg. The IC50 (Dopamine receptor) was 250 nM, the ED50 (Rattus norvegicus [12]) was 8.2 mg/kg and the inhibition in vivo at 100 mg/kg (Mus musculus [13]) was 0%. For the same molecule, the ED50 (Rattus norvegicus [14]) was 3.2 mg/kg, the ED50 (Mus musculus [15]) was 75 mg/kg and the ED50 (Rattus norvegicus [16]) was 10.4 mg/kg. For the same molecule, the ED50 (Canis familiaris) was 0.7 mg/kg.
For `CN(C)CCCN1c2ccccc2Sc2ccc(Cl)cc21` [CHLORPROMAZINE], the ED50 (Mus musculus [1]) was 10 mg/kg, the ED50 (Mus musculus [2]) was 2.7 mg/kg and the ED50 (Rattus norvegicus [3]) was 6 mg/kg. The ED50 (Mus musculus [4]) was 2.7 mg/kg, the ED50 (Mus musculus [5]) was 2 mg/kg and the ED50 (Mus musculus [6]) was 7 mg/kg. For the same molecule, the ED50 (Mus musculus [15]) was 7.5 mg/kg, the ED50 (Mus musculus [7]) was 2.5 mg/kg and the pIC50 (Rattus norvegicus [8]) was 6.74. The ED50 (Mus musculus [9]) was 19.2 mg/kg.
`O=c1[nH]c(-c2ccc(F)cc2)c(CCN2CCN(c3cc(Cl)cc(Cl)c3)CC2)o1` [LODIPERONE] gave an ED50 (Mus musculus [10]) of 1 mg/kg, an inhibition in vivo at 100 mg/kg (Mus musculus [17]) of 0% and an ED50 (Rattus norvegicus [3]) of 2.2 mg/kg. For the same molecule, the IC50 (Dopamine receptor) was 68 nM, the inhibition in vivo at 60 mg/kg (Mus musculus [18]) was 0% and the inhibition in vivo at 60 mg/kg (Mus musculus [19]) was 0%. For the same molecule, the inhibition in vivo at 200 mg/kg (Rattus norvegicus [20]) was 0%, the inhibition in vivo at 60 mg/kg (Mus musculus [21]) was 0% and the ED50 (Canis familiaris) was 4 mg/kg. The inhibition in vivo at 200 mg/kg (Mus musculus [22]) was 10% and the inhibition in vivo at 60 mg/kg (Mus musculus [23]) was 0%.
`COc1ccccc1N1CCN(CCCC(=O)c2ccc(F)cc2)CC1` [FLUANISONE] was tested, and the ED50 (Rattus norvegicus [11]) was 18 mg/kg, the inhibition in vivo at 60 mg/kg (Mus musculus [18]) was 0% and the inhibition in vivo at 60 mg/kg (Mus musculus [19]) was 0%. For the same molecule, the ED50 (Rattus norvegicus [12]) was 5.6 mg/kg, the ED50 (Rattus norvegicus [14]) was 1.9 mg/kg and the inhibition in vivo at 60 mg/kg (Mus musculus [21]) was 0%. For the same molecule, the inhibition in vivo at 40 mg/kg (Mus musculus [24]) was 0%, the ED50 (Rattus norvegicus [16]) was 63.2 mg/kg and the inhibition in vivo at 60 mg/kg (Mus musculus [23]) was 0%.
